Data: ChEMBL document CHEMBL2046306, “Synthesis of 6-substituted 9-methoxy-11H-indeno[1,2-c]quinoline-11-one derivatives as potential anticancer agents” (Bioorg Med Chem, 2012)
The source made the active and inactive calls. No cut-off for these calls is given here.

Key:
SF-268 = assay: Antiproliferative activity against human SF268 cells assessed as growth at 100 uM after 48 hrs by alamar blue assay; type: functional; conditions: SF-268, 48 h, read-out: Activity
Outline: (§1)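 Single-dose prescreen in a three-line NCI panel (NCI-H460, MCF7, SF-268). Cells were inoculated and preincubated on microtiter plates, then exposed to test agent at 100 μM for 48 h. Alamar blue end-point. Growth is expressed as percent of untreated control cells.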

Nucleic Acid [1] = assay: Binding affinity to Escherichia coli pBR322 assessed as DNA unwinding at 10 to 100 uM after 12 hrs by ethidium bromide staining-based agarose gel electrophoresis; type: nucleic-acid assay
Outline: (§2)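 Negatively supercoiled pBR322 plasmid (400 ng) incubated with the test compound in TE buffer, pH 8.0, for 12 h at room temperature. Loading buffer contained sarkosyl, bromophenol blue and glycerol. Samples run on 1% agarose at 6 V/cm for 2.5 h in TAE, pH 8.5. Ethidium bromide stain, imaged under UV; unwinding read as reduced mobility of form I DNA.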

NCI-H460 [2] = assay: Induction of apoptosis in human NCI-H460 cells assessed as accumulation at sub-G1 phase at 5 uM after 24 hrs by propidium iodide staining-based flow cytometric analysis (reference value: 0.9 +/- 0.3%); type: functional
NCI-H460 [3] = assay: Cell cycle arrest in human NCI-H460 cells assessed as accumulation at G1 phase at 5 uM after 24 hrs by propidium iodide staining-based flow cytometric analysis (reference value: 66.2 +/- 2.1%); type: functional
IGROV-1 = assay: Growth inhibition of human IGROV1 cells after 48 hrs by sulforhodamine B assay; type: functional; conditions: IGROV-1, 48 h
Outline: (§3)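 NCI 60-line screen. Cells grown in RPMI 1640 with 5% FBS and 2 mM L-glutamine, seeded at 5000–40,000 cells/well, preincubated 24 h at 37 °C. Five 10-fold dilutions added, highest well concentration 10E-4 M. Incubated 48 h in 5% CO₂ at 100% humidity. Sulforhodamine B read-out by optical density; GI50 taken from dose-response curves versus control.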

NCI-H460 [4] = assay: Cell cycle arrest in human NCI-H460 cells assessed as accumulation at S phase at 1 uM after 24 hrs by propidium iodide staining-based flow cytometric analysis (reference value: 14.3 +/- 1.9%); type: functional
NCI-H460 [5] = assay: Induction of apoptosis in human NCI-H460 cells assessed as PARP cleavage after 24 hrs by Western blot analysis; type: functional, cell-based
Outline: (§4)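 Treated H460 cells washed in cold PBS and lysed 30 min on ice in Tris-HCl pH 7.5/NP-40 buffer with protease and phosphatase inhibitors. Lysate spun at 12,000g. Protein measured by Bradford; 20 µg resolved on 10% SDS-PAGE and transferred to PVDF. Blocked with 5% milk, then primary antibody 2 h and secondary 30 min. Detected by ECL for PARP, procaspase-3 and procaspase-8.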

NCI-H460 [6] = assay: Induction of apoptosis in human NCI-H460 cells assessed as cell shrinkage at 10 uM after 24 hrs by light microscopic analysis relative to control; type: functional, cell-based
Outline: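 H460 cells exposed to DMSO or compound (1.0-10.0 μM) for 24 h at 37 °C, then photographed under a light microscope for morphology.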

NCI-H460 [7] = assay: Induction of apoptosis in human NCI-H460 cells assessed as induction of caspase 3 activity after 24 hrs by Western blot analysis; type: functional, cell-based; outline: as §4
NCI-H460 [8] = assay: Cell cycle arrest in human NCI-H460 cells assessed as accumulation at S phase at 5 uM after 24 hrs by propidium iodide staining-based flow cytometric analysis (reference value: 14.3 +/- 1.9%); type: functional
NCI-H460 [9] = assay: Cell cycle arrest in human NCI-H460 cells assessed as accumulation at G2/M phase at 5 uM after 24 hrs by propidium iodide staining-based flow cytometric analysis (reference value: 18.6 +/- 1.7%); type: functional
Nucleic Acid [10] = assay: Binding affinity to Escherichia coli pBR322 assessed as DNA unwinding at 1000 uM after 12 hrs by ethidium bromide staining-based agarose gel electrophoresis; type: nucleic-acid assay; outline: as §2
MCF7 = assay: Antiproliferative activity against human MCF7 cells assessed as growth at 100 uM after 48 hrs by alamar blue assay; type: functional; conditions: MCF7, 48 h, read-out: Activity; outline: as §1
NCI-H460 [11] = assay: Cell cycle arrest in human NCI-H460 cells assessed as accumulation at G1 phase at 10 uM after 24 hrs by propidium iodide staining-based flow cytometric analysis (reference value: 66.2 +/- 2.1%); type: functional
DU-145 = assay: Growth inhibition of human DU145 cells after 48 hrs by sulforhodamine B assay; type: functional; conditions: DU-145, 48 h; outline: as §3
NCI-H460 [12] = assay: Growth inhibition of human NCI-H460 cells after 48 hrs by sulforhodamine B assay; type: functional; conditions: NCI-H460, 48 h; outline: as §3
NCI-H460 [13] = assay: Cell cycle arrest in human NCI-H460 cells assessed as accumulation at G2/M phase at 10 uM after 24 hrs by propidium iodide staining-based flow cytometric analysis (reference value: 18.6 +/- 1.7%); type: functional
U-251 = assay: Growth inhibition of human U251 cells after 48 hrs by sulforhodamine B assay; type: functional; conditions: U-251, 48 h
Outline: (§5)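 NCI 60-line screen. Cells grown in RPMI 1640 with 5% FBS and 2 mM L-glutamine, seeded at 5000-40,000 cells/well and preincubated 24 h at 37 °C. Compounds added at five 10-fold dilutions, highest well concentration 10E-4 M. Exposure 48 h in 5% CO2 at 100% humidity. Endpoint is sulforhodamine B with optical density read-out. GI50 is the concentration giving 50% growth inhibition versus control.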

NCI-H460 [14] = assay: Cell cycle arrest in human NCI-H460 cells assessed as accumulation at G2/M phase at 1 uM after 24 hrs by propidium iodide staining-based flow cytometric analysis (reference value: 18.6 +/- 1.7%); type: functional
SR = assay: Growth inhibition of human SR cells after 48 hrs by sulforhodamine B assay; type: functional; outline: as §5
SK-MEL-5 = assay: Growth inhibition of human SK-MEL-5 cells after 48 hrs by sulforhodamine B assay; type: functional; conditions: SK-MEL-5, 48 h; outline: as §5
NCI-H460 [15] = assay: Induction of apoptosis in human NCI-H460 cells assessed as induction of caspase 8 activity after 24 hrs by Western blot analysis; type: functional, cell-based; outline: as §4
CCRF-CEM = assay: Growth inhibition of human CCRF-CEM cells after 48 hrs by sulforhodamine B assay; type: functional; outline: as §3
NCI-H460 [16] = assay: Induction of apoptosis in human NCI-H460 cells assessed as accumulation at sub-G1 phase at 1 uM after 24 hrs by propidium iodide staining-based flow cytometric analysis (reference value: 0.9 +/- 0.3%); type: functional
HCT-116 = assay: Growth inhibition of human HCT116 cells after 48 hrs by sulforhodamine B assay; type: functional; conditions: HCT-116, 48 h; outline: as §3
A549 = assay: Growth inhibition of human A549 cells after 48 hrs by sulforhodamine B assay; type: functional, cell-based; conditions: A549, 48 h; outline: as §3
NCI-H460 [17] = assay: Cell cycle arrest in human NCI-H460 cells assessed as accumulation at G1 phase at 1 uM after 24 hrs by propidium iodide staining-based flow cytometric analysis (reference value: 66.2 +/- 2.1%); type: functional
NCI-H460 [18] = assay: Cell cycle arrest in human NCI-H460 cells assessed as accumulation at S phase at 10 uM after 24 hrs by propidium iodide staining-based flow cytometric analysis (reference value: 14.3 +/- 1.9%); type: functional
NCI-H460 [19] = assay: Induction of apoptosis in human NCI-H460 cells assessed as accumulation at sub-G1 phase at 10 uM after 24 hrs by propidium iodide staining-based flow cytometric analysis (reference value: 0.9 +/- 0.3%); type: functional
[20] = Growth inhibition of human Hs 578T cells after 48 hrs by sulforhodamine B assay; type: functional; outline: as §3
NCI-H460 [21] = assay: Antiproliferative activity against human NCI-H460 cells assessed as growth at 100 uM after 48 hrs by alamar blue assay; type: functional; conditions: NCI-H460, 48 h, read-out: Activity; outline: as §1

## COc1ccc2c(c1)C(=O)c1c-2c(NCCCN(C)C)nc2ccccc12
SF-268
  growth at 100 µM: 0%
Nucleic Acid [1]
  Activity: Active
NCI-H460 [2]
  Activity: 8.2%
NCI-H460 [3]
  Activity: 49.2%
IGROV-1
  GI50: 6920 nM
NCI-H460 [4]
  Activity: 10.1%
NCI-H460 [5]
  Activity: Dose-dependent effect
NCI-H460 [6]
  Activity: Active
NCI-H460 [7]
  Activity: Dose-dependent effect
NCI-H460 [8]
  Activity: 9.1%
NCI-H460 [9]
  Activity: 33.5%
Nucleic Acid [10]
  Activity: inactive
MCF7
  growth at 100 µM: 0%
NCI-H460 [11]
  Activity: 41.4%
DU-145
  GI50: 6610 nM
NCI-H460 [12]
  GI50: 1330 nM
NCI-H460 [13]
  Activity: 21.5%
U-251
  GI50: 1100 nM
NCI-H460 [14]
  Activity: 28.1%
SR
  GI50: 1100 nM
SK-MEL-5
  GI50: 3890 nM
NCI-H460 [15]
  Activity: Dose-dependent effect
CCRF-CEM
  GI50: 3390 nM
NCI-H460 [16]
  Activity: 3.7%
HCT-116
  GI50: 1260 nM
A549
  GI50: 1860 nM
NCI-H460 [17]
  Activity: 58.1%
NCI-H460 [18]
  Activity: 11.8%
NCI-H460 [19]
  Activity: 25.3%
[20]
  GI50: 3720 nM
NCI-H460 [21]
  growth at 100 µM: 0%
